What was measured:
[1] = target: Adrenergic receptor alpha (Rattus norvegicus) (UniProt P15823+P23944+P43140+P22086+P19328+P22909); assay: Antagonistic blocking activity at alpha adrenergic receptor by NE induced contractions of the epididymal portion of isolated rat vas deferens at the dose of 20 uM; format: functional, tissue-based; parameters: scale not given: the % may be the effect or the level left
In short: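 Epididymal portion of isolated rat vas deferens under 1.0 g tension in PSS (mM: NaCl 118, KCl 4.7, CaCl2 2.52, MgCl2 3.57, KH2PO4 1.54, NaHCO3 12.5, glucose 11.1). Antagonist at 20 µM for 30 min, then 30-min wash. Value is the percent decrease of maximum contraction to 100 µM NE versus control, mean ± SEM; n = 3–7.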

[2] = target: Adrenergic receptor alpha; assay: Inhibitory activity against alpha adrenergic receptor; format: protein assay
[3] = species on record: Rattus norvegicus; assay: Antimuscarinic activity against carbachol induced response in rat jejunum; format: functional
In short: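 Rat jejunum under 1.0 g tension in the same PSS, stabilised with submaximal agonist doses. Cumulative carbachol curves used about 3-fold steps and force-transducer recording. After about 15 min rest, antagonist (10–100 µM) was incubated 30 min and the curve repeated. Dose ratios were taken before and after a 30-min wash; mean ± SEM of 5–6 observations.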

[4] = target: Adrenergic receptor alpha; assay: Inhibitory activity against alpha adrenergic receptor in rat

SMILES	Activity [1] [%]	other results
O=[N+]([O-])c1ccccc1CNCCCCCCNCCSSCCNCCCCCCNCc1ccccc1[N+](=O)[O-]	51	
Fc1ccccc1CNCCCCCCNCCSSCCNCCCCCCNCc1ccccc1F	55	
Cn1cccc1CNCCCCCCNCCSSCCNCCCCCCNCc1cccn1C	100	
c1cncc(CNCCCCCCNCCSSCCNCCCCCCNCc2cccnc2)c1	13	
Brc1ccccc1CNCCCCCCNCCSSCCNCCCCCCNCc1ccccc1Br	58	
O=[N+]([O-])c1c(CNCCCCCCNCCSSCCNCCCCCCNCc2ccc(O)c(O)c2[N+](=O)[O-])ccc(O)c1O	17	
c1ccc(CNCCCCCCNCCSSCCNCCCCCCNCc2ccccn2)nc1	78	
c1csc(CNCCCCCCNCCSSCCNCCCCCCNCc2cccs2)c1	80	
c1ccc2ncc(CNCCCCCCNCCSSCCNCCCCCCNCc3cnc4ccccc4c3)cc2c1	36	
COc1ccc(CNCCCCCCNCCSSCCNCCCCCCNCc2ccc(OC)c(OC)c2[N+](=O)[O-])c([N+](=O)[O-])c1OC	27	
c1ccc2c(CNCCCCCCNCCSSCCNCCCCCCNCc3ccnc4ccccc34)ccnc2c1	32	
c1ccc2c(CNCCCCCCNCCSSCCNCCCCCCNCc3cccc4ccccc34)cccc2c1	22	
Cc1ccc(CNCCCCCCNCCSSCCNCCCCCCNCc2ccc(C)o2)o1	100	
c1coc(CNCCCCCCNCCSSCCNCCCCCCNCc2ccco2)c1	100	
c1c[nH]c(CNCCCCCCNCCSSCCNCCCCCCNCc2ccc[nH]2)c1	100	IC50 [2]: 0.9 µM; Kb [3]: 5.25 µM
COc1ccccc1CNCCCCCCNCCSSCCNCCCCCCNCc1ccccc1OC [BENEXTRAMINE]	100	IC50 [4]: 4.02 µM; Kb [3]: 2.01 µM
COc1c(C)cccc1CNCCCCCCNCCSSCCNCCCCCCNCc1cccc(C)c1OC	59	
O=[N+]([O-])c1ccc(CNCCCCCCNCCSSCCNCCCCCCNCc2ccc([N+](=O)[O-])cc2)cc1	41	
COc1cc(CNCCCCCCNCCSSCCNCCCCCCNCc2cc(OC)c(OC)cc2[N+](=O)[O-])c([N+](=O)[O-])cc1OC	47	
CSc1ccccc1CNCCCCCCNCCSSCCNCCCCCCNCc1ccccc1SC	66	
c1cc(CNCCCCCCNCCSSCCNCCCCCCNCc2ccsc2)cs1	17	
CS(=O)(=O)c1ccccc1CNCCCCCCNCCSSCCNCCCCCCNCc1ccccc1S(C)(=O)=O	35	
COc1cccc([N+](=O)[O-])c1CNCCCCCCNCCSSCCNCCCCCCNCc1c(OC)cccc1[N+](=O)[O-]	42	
O=[N+]([O-])c1cc(O)c(O)cc1CNCCCCCCNCCSSCCNCCCCCCNCc1cc(O)c(O)cc1[N+](=O)[O-]	99	

Now from value to compound, other results behind:

Activity [1] [%]	SMILES	other results
49	O=[N+]([O-])c1cccc(CNCCCCCCNCCSSCCNCCCCCCNCc2cccc([N+](=O)[O-])c2)c1	
34	Brc1ccc(CNCCCCCCNCCSSCCNCCCCCCNCc2ccc(Br)cc2)cc1	
100	Fc1ccc(CNCCCCCCNCCSSCCNCCCCCCNCc2ccc(F)cc2)cc1	
27	c1ccc2cc(CNCCCCCCNCCSSCCNCCCCCCNCc3ccc4ccccc4c3)ccc2c1	
54	Clc1ccc(CNCCCCCCNCCSSCCNCCCCCCNCc2ccc(Cl)cc2Cl)c(Cl)c1	
39	Clc1ccc(CNCCCCCCNCCSSCCNCCCCCCNCc2ccc(Cl)c(Cl)c2)cc1Cl	
11	c1cc(CNCCCCCCNCCSSCCNCCCCCCNCc2ccncc2)ccn1	
73	Fc1cccc(CNCCCCCCNCCSSCCNCCCCCCNCc2cccc(F)c2)c1	
44	Clc1cc(Cl)cc(CNCCCCCCNCCSSCCNCCCCCCNCc2cc(Cl)cc(Cl)c2)c1	
46	Clc1cccc(CNCCCCCCNCCSSCCNCCCCCCNCc2cccc(Cl)c2)c1	
58	Brc1cccc(CNCCCCCCNCCSSCCNCCCCCCNCc2cccc(Br)c2)c1	
50	Clc1ccc(CNCCCCCCNCCSSCCNCCCCCCNCc2ccc(Cl)cc2)cc1	

Source: ChEMBL document CHEMBL1122841, “Structure-activity relationships among benextramine-related tetraamine disulfides at peripheral alpha-adrenoreceptors” (J Med Chem, 1985)
